In brackets after ≈: the same amount, converted by molar mass.
Columns and labels:
[1] = target: T1, Potassium voltage-gated channel subfamily KQT member 1 (Homo sapiens, UniProt P51787); assay: Inhibition of human Kv7.1 by Ion-work electrophysiology assay
T1 sequence (P51787 whole entry): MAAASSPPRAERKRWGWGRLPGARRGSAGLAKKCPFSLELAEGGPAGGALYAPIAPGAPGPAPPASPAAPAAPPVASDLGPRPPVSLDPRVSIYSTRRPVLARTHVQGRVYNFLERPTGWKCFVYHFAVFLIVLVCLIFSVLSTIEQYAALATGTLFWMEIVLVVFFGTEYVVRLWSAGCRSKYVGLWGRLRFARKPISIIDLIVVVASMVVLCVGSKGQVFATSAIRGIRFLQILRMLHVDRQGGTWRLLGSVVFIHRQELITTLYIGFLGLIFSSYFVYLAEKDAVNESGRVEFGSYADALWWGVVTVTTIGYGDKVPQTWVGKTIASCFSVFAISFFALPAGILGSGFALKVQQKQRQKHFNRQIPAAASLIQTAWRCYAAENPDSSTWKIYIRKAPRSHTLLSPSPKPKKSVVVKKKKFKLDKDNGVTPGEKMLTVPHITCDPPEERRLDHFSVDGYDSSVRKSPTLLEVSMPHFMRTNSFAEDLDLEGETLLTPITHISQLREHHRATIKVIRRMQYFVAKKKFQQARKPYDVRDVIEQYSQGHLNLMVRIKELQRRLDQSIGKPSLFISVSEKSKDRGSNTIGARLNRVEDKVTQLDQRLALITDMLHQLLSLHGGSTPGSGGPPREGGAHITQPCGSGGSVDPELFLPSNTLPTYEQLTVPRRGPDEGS

[2] = target: Sodium channel protein type 5 subunit alpha (Homo sapiens, UniProt Q14524); assay: Inhibition of human NaV1.5 by Ion-work electrophysiology assay
Sodium channel protein type 5 subunit alpha, sequence (Q14524 whole entry): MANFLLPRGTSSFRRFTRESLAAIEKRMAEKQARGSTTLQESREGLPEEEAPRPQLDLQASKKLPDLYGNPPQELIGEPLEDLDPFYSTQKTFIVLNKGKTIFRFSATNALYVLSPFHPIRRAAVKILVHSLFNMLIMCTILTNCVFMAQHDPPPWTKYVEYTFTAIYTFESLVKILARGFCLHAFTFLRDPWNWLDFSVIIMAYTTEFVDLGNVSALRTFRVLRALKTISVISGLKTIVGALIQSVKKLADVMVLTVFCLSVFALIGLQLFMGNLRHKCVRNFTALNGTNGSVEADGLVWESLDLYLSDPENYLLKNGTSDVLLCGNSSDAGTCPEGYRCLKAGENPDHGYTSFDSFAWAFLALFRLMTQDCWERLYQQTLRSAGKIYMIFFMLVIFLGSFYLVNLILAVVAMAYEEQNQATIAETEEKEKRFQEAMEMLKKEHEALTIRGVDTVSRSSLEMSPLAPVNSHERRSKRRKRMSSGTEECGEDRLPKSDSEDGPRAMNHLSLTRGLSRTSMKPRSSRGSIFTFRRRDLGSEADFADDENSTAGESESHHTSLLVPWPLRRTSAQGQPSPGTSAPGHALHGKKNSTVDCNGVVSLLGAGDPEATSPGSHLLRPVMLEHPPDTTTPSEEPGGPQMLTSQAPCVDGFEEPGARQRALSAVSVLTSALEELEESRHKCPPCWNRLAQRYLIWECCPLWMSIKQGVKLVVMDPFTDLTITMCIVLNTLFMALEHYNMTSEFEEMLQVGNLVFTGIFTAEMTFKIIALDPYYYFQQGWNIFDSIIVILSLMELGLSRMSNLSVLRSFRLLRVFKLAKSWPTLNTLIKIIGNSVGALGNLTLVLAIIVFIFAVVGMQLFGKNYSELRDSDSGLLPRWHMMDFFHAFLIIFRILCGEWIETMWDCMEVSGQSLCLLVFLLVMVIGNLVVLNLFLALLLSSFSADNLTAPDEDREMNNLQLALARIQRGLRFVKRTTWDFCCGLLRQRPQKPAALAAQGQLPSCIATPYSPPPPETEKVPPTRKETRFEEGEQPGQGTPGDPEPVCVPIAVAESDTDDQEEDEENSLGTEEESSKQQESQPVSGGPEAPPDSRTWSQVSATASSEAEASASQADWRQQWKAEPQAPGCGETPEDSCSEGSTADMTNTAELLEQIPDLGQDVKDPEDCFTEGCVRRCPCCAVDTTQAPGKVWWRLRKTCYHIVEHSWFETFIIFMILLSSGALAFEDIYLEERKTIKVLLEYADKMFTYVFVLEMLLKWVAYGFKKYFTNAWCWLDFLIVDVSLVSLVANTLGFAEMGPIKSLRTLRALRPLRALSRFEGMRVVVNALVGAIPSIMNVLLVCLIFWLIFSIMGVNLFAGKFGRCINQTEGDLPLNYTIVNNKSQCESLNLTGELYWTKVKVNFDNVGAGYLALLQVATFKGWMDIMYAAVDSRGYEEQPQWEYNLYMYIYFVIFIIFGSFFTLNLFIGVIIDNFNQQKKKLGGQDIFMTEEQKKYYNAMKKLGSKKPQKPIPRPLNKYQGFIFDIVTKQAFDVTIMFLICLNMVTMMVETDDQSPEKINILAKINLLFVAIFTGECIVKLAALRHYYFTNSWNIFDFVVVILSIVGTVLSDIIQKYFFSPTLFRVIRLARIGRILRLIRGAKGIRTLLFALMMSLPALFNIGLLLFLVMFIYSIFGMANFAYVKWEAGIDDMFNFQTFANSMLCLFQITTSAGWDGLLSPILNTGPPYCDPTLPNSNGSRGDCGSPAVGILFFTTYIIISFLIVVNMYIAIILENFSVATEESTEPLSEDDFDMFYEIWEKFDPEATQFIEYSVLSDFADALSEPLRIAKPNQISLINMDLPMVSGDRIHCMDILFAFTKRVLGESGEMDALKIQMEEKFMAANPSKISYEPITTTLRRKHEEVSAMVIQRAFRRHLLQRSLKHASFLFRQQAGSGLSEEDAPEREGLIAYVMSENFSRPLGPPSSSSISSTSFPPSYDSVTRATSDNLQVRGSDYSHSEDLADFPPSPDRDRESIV

[3] = Intrinsic clearance in human hepatocytes assessed per million cells at 1 uM measured after 2 to 60 mins by LC-MS/MS analysis; format: ADME, cell-based, Hepatocyte; conditions: read-out: CLH
[4] = Aqueous solubility of the compound in pH 7.4 phosphate buffer measured after 24 hrs by LC-MS/MS-based shake flask method; format: physicochemical
Cytochrome P450 2C8 = target: T2, Cytochrome P450 2C8 (Homo sapiens, UniProt P10632); assay: Inhibition of recombinant human CYP2C8 expressed in Escherichia coli using luciferin-ME as substrate by fluorescence assay; format: ADME
T2 sequence (P10632 whole entry): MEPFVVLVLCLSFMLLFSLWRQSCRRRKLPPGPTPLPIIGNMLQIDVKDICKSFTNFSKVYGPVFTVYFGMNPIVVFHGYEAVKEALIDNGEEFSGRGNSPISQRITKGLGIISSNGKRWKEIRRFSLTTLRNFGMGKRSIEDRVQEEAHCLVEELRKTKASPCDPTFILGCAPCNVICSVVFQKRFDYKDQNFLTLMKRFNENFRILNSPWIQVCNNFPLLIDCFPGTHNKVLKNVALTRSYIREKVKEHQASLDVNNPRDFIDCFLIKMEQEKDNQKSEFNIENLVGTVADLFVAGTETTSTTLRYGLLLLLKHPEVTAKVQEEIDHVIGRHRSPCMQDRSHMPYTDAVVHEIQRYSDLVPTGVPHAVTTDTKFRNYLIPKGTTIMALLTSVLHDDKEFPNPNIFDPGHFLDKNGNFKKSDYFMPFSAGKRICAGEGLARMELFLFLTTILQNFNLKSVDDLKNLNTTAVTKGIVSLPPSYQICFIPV

Cytochrome P450 2D6 = Cytochrome P450 2D6 (Homo sapiens, UniProt P10635); assay: Inhibition of recombinant human CYP2D6 expressed in Escherichia coli using MAMC as substrate by fluorescence assay; format: ADME
Cytochrome P450 2D6, sequence (P10635 whole entry): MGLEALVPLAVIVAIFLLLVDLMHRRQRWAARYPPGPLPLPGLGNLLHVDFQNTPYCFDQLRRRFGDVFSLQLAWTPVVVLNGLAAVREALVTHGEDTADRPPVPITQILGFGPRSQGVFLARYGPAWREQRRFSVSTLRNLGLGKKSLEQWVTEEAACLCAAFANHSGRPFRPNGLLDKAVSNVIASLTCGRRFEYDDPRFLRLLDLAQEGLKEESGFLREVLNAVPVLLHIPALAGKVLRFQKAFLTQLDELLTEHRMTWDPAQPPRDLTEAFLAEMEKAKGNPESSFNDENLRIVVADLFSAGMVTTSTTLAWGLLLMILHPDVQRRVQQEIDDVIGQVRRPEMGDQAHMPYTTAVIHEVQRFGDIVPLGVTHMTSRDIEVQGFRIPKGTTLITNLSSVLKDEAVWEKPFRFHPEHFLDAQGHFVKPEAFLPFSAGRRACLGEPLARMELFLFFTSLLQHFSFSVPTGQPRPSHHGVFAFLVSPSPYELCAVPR

[5] = Mutagenicity in Salmonella typhimurium TA98 in presence of rat S9 fraction by Ames test; format: toxicity, subcellular; conditions: salmonella enterica subsp. enterica serovar typhimurium
Method in brief: (§1)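 Ames bacterial mutagenicity test in S. typhimurium TA98 and TA100. Run with and without metabolic activation by rat S9 fraction.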

Cytochrome P450 3A4 = Cytochrome P450 3A4 (Homo sapiens, UniProt P08684); assay: Inhibition of recombinant human CYP3A4 expressed in Escherichia coli using BFC as substrate by fluorescence assay; format: ADME
Cytochrome P450 3A4, sequence (P08684 whole entry): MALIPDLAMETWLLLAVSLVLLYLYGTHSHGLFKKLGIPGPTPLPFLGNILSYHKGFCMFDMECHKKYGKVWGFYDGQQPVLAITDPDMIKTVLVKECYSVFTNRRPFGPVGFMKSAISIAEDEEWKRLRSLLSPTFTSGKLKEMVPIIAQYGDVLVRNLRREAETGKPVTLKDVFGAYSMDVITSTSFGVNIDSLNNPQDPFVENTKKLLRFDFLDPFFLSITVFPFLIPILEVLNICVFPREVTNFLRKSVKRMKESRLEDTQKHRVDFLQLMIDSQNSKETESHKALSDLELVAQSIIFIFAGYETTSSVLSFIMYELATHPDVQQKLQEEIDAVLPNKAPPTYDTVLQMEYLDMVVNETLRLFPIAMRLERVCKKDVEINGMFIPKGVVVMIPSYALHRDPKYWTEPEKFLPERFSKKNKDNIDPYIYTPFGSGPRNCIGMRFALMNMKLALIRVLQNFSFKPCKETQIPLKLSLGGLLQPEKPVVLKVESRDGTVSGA

[6] = Mutagenicity in Salmonella typhimurium TA100 in presence of rat S9 fraction by Ames test; format: toxicity, subcellular; conditions: salmonella enterica subsp. enterica serovar typhimurium; method in brief: as §1
[7] = Cardiotoxicity in anesthetized Beagle dog assessed as effect on cardiac contractility administered for 2 days as 45 mins iv infusion followed by compound washout and subsequent adrenaline dosing for 2 days as 10 mins iv infusion; format: toxicity, organism-based, Canis lupus familiaris; conditions: in vivo
[8] = target: T3, A-type potassium channel modulatory protein KCNIP2 (Homo sapiens, UniProt Q9NS61); assay: Inhibition of human KChip2.2 by Ion-work electrophysiology assay
T3 sequence (Q9NS61 whole entry): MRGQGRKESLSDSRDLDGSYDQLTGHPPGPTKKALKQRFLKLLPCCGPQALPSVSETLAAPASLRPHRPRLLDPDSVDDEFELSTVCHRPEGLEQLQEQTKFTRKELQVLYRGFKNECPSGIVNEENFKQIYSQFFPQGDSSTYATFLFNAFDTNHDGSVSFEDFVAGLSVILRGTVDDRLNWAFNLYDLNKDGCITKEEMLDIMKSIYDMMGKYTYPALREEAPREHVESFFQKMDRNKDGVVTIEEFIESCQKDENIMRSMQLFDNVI

[9] = target: Potassium voltage-gated channel subfamily E member 1 (Homo sapiens, UniProt P15382); assay: Inhibition of human KCNE1 by Ion-work electrophysiology assay
[10] = target: Voltage-gated inwardly rectifying potassium channel KCNH2 (Homo sapiens, UniProt Q12809); assay: Inhibition of human ERG by Ion-work assay
Voltage-gated inwardly rectifying potassium channel KCNH2, sequence (Q12809 whole entry, the tested form may be a part): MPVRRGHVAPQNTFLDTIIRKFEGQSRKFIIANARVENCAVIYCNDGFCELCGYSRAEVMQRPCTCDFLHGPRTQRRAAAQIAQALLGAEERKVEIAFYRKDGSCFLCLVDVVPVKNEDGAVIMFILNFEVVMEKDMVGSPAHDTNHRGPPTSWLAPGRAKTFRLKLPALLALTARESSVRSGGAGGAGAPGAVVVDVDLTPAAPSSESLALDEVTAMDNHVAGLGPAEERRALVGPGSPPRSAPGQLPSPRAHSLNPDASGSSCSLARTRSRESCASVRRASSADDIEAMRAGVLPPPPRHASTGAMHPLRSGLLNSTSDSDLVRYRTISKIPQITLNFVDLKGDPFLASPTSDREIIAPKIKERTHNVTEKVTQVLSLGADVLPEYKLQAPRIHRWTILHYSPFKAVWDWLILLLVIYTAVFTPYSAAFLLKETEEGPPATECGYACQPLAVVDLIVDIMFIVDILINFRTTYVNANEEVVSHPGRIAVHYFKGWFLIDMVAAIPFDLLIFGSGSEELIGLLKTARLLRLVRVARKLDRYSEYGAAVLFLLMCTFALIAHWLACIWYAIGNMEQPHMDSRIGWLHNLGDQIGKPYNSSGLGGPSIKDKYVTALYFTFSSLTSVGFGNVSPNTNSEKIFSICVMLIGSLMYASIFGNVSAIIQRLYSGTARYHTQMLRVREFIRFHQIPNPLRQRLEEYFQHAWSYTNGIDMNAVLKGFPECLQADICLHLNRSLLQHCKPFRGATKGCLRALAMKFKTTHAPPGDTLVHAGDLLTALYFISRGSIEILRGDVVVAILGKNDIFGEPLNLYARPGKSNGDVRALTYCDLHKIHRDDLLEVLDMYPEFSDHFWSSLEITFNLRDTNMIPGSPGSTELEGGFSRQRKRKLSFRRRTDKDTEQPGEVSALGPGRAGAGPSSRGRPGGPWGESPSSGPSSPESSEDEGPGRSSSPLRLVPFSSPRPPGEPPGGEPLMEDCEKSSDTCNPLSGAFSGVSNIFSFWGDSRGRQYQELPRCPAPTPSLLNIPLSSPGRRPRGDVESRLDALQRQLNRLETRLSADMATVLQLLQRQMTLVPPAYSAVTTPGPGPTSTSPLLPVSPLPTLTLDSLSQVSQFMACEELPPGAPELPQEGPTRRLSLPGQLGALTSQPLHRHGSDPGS

[11] = Cardiotoxicity in anesthetized Beagle dog assessed as effect on heart rate administered for 2 days as 45 mins iv infusion followed by compound washout and subsequent adrenaline dosing for 2 days as 10 mins iv infusion; format: toxicity, organism-based, Canis lupus familiaris; conditions: in vivo
[12] = Mutagenicity in Salmonella typhimurium TA98 in absence of rat S9 fraction by Ames test; format: toxicity; conditions: salmonella enterica subsp. enterica serovar typhimurium; method in brief: as §1
[13] = Mutagenicity in Salmonella typhimurium TA100 in absence of rat S9 fraction by Ames test; format: toxicity; conditions: salmonella enterica subsp. enterica serovar typhimurium; method in brief: as §1
[14] = Protein binding in human plasma assessed as unbound fraction by equilibrium dialysis method; format: ADME, cell-free
[15] = Protein binding in Sprague-Dawley rat plasma assessed as unbound fraction by equilibrium dialysis method; format: ADME, cell-free
Cytochrome P450 2C9 = Cytochrome P450 2C9 (Homo sapiens, UniProt P11712); assay: Inhibition of recombinant human CYP2C9 expressed in Escherichia coli using 7MFC as substrate by fluorescence assay; format: ADME
Cytochrome P450 2C9, sequence (P11712 whole entry): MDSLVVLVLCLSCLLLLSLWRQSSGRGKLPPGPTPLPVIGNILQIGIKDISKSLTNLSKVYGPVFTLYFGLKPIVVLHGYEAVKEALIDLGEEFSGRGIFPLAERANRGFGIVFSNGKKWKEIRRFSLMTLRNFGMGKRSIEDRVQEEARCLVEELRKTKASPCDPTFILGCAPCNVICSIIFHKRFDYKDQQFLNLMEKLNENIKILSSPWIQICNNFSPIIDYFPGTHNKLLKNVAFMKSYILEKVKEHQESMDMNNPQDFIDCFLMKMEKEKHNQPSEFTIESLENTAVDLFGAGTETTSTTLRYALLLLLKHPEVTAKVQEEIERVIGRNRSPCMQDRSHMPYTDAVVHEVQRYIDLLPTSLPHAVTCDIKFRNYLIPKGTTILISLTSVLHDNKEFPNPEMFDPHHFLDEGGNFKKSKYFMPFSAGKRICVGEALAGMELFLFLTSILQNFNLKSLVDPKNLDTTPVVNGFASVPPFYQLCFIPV

[16] = Intrinsic clearance in rat hepatocytes assessed per million cells at 1 uM measured after 2 to 60 mins by LC-MS/MS analysis; format: ADME, cell-based, Hepatocyte; conditions: read-out: CLH
Method in brief: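 Rat hepatocyte incubation of the compound; intrinsic clearance measured after incubation.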

[17] = Inhibition of phospholipidosis in rat H42EC3 cells assessed as reduction in NBD-PE accumulation by SYTOX orange staining-based high content imaging analysis; format: cell-based
[18] = Passive apparent permeability across apical to basolateral side in human Caco2 cells at pH 6.5; format: ADME, cell-based; conditions: Caco-2, pH 6.5
Method in brief: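 Passive permeability across Caco-2 monolayers, measured in the A to B direction at pH 6.5.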

[19] = Octanol-phosphate buffer partition co-efficient, log D of the compound at pH 7.4 after 2 hrs by LC-MS/MS-based shake flask method; format: physicochemical
Method in brief: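 Distribution between octanol and water at pH 7.4.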

Cc1cc(-c2ccc(C(=O)[C@@H]3CCCC[C@H]3C(=O)Nc3cnn4c3C(=O)NCC4)cc2)[nH]n1
IC50 [1]: > 33 µM
IC50 [2]: > 33 µM
hepatocyte CLint at 1 µM [3]: 4.2 µL/min/1e6 cells
solubility thermodynamic at 24 h [4]: 104 µM (≈ 46.4 µg/mL)
IC50 (Cytochrome P450 2C8): > 20 µM
IC50 (Cytochrome P450 2D6): > 20 µM
Activity [5]: Non-Toxic
IC50 (Cytochrome P450 3A4): > 20 µM
Activity [6]: Non-Toxic
Activity [7]: Non-Toxic
IC50 [8]: > 33 µM
IC50 [9]: > 33 µM
IC50 [10]: > 33 µM
Activity [11]: Non-Toxic
Activity [12]: Non-Toxic
Activity [13]: Non-Toxic
fraction unbound [14]: 0.053
fraction unbound [15]: 0.024
IC50 (Cytochrome P450 2C9): > 20 µM
hepatocyte CLint at 1 µM [16]: 13.8 µL/min/1e6 cells
inhibition (INH) [17]: Non-Toxic
Papp A→B [18]: 3.7 ×10⁻⁶ cm/s
logD at 2 h [19]: 2.9

Cc1cc(-c2ccc(C(=O)[C@@H]3CCCC[C@H]3C(=O)Nc3cnn(C)c3C(=O)NOC(C)(C)C)cc2)[nH]n1
IC50 [1]: > 33 µM
IC50 [2]: > 33 µM
hepatocyte CLint at 1 µM [3]: 6 µL/min/1e6 cells
solubility thermodynamic at 24 h [4]: 208 µM (≈ 105 µg/mL)
IC50 (Cytochrome P450 2C8): > 20 µM
IC50 (Cytochrome P450 2D6): > 20 µM
Activity [5]: Non-Toxic
IC50 (Cytochrome P450 3A4): > 20 µM
Activity [6]: Non-Toxic
Activity [7]: Toxic
IC50 [8]: > 33 µM
IC50 [9]: > 33 µM
IC50 [10]: > 33 µM
Activity [11]: Toxic
Activity [12]: Non-Toxic
Activity [13]: Non-Toxic
fraction unbound [14]: 0.006
fraction unbound [15]: < 0.0004
IC50 (Cytochrome P450 2C9): > 20 µM
hepatocyte CLint at 1 µM [16]: 19.5 µL/min/1e6 cells
inhibition (INH) [17]: Non-Toxic
Papp A→B [18]: 14.7 ×10⁻⁶ cm/s
logD at 2 h [19]: 3.3

Cc1cc(-c2ccc(C(=O)[C@@H]3CCCC[C@H]3C(=O)Nc3cnn(C)c3S(N)(=O)=O)cc2)[nH]n1
IC50 [1]: > 33 µM
IC50 [2]: > 33 µM
hepatocyte CLint at 1 µM [3]: 4.9 µL/min/1e6 cells
solubility thermodynamic at 24 h [4]: 79.7 µM (≈ 37.5 µg/mL)
IC50 (Cytochrome P450 2C8): > 20 µM
IC50 (Cytochrome P450 2D6): > 20 µM
Activity [5]: Non-Toxic
IC50 (Cytochrome P450 3A4): > 20 µM
Activity [6]: Non-Toxic
Activity [7]: Non-Toxic
IC50 [8]: > 33 µM
IC50 [9]: > 33 µM
IC50 [10]: > 33 µM
Activity [11]: Non-Toxic
Activity [12]: Non-Toxic
Activity [13]: Non-Toxic
fraction unbound [14]: 0.031
fraction unbound [15]: 0.014
IC50 (Cytochrome P450 2C9): > 20 µM
hepatocyte CLint at 1 µM [16]: 9.7 µL/min/1e6 cells
inhibition (INH) [17]: Non-Toxic
Papp A→B [18]: 9 ×10⁻⁶ cm/s
logD at 2 h [19]: 3.4

Source: ChEMBL document CHEMBL4393654, “Discovery and Early Clinical Development of an Inhibitor of 5-Lipoxygenase Activating Protein (AZD5718) for Treatment of Coronary Artery Disease” (J Med Chem, 2019)
